# In ChEMBL document CHEMBL1629485, “Lead identification of conformationally restricted β-lactam type combretastatin analogues: synthesis, antiproliferative activity and tubulin targeting effects” (Eur J Med Chem, 2010):
# Experiments:
# Format in all cases: functional
# MDA-MB-231 [1] = test: Cell cycle arrest in estrogen receptor deficient human MDA-MB-231 cells assessed as appearance of polyploidy at 1 uM after 24 hrs using propidium iodide staining by flow cytometry relative to control
# Outline: (§1)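 MDA-MB-231 cells in DMEM with 10% FBS and 2 mM L-glutamine, seeded at 18 × 10⁴ cells/mL. Exposed to test agent at the stated final concentration, or to 1% (v/v) ethanol vehicle, for 24, 48 or 72 h. Harvested by scraping and centrifugation, then RNase A treatment and propidium iodide DNA staining for at least 30 min at 37 °C. 10,000 cells per sample read at 488 nm by flow cytometry; mean ± SD of three experiments.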
# MDA-MB-231 [2] = test: Cell cycle arrest in estrogen receptor deficient human MDA-MB-231 cells assessed as appearance of polyploidy at 1 uM after 72 hrs using propidium iodide staining by flow cytometry relative to control; outline: as §1
# MDA-MB-231 [3] = test: Cell cycle arrest in estrogen receptor deficient human MDA-MB-231 cells assessed as appearance of polyploidy at 100 nM after 24 hrs using propidium iodide staining by flow cytometry relative to control
# Outline: (§2)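 MDA-MB-231 cells seeded at 18 × 10⁴ cells/mL and exposed to 1% (v/v) ethanol vehicle or compound at final concentrations (10 nM, 100 nM, 10 µM at all times; 1 µM also at 24 and 72 h). Cells harvested after 24, 48 or 72 h and treated with RNase A and propidium iodide for at least 30 min at 37 °C. 10,000 cells read at 488 nm by flow cytometry. Percent cells per phase reported, including polyploid; mean ± SD of three experiments.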
# MDA-MB-231 [4] = test: Cell cycle arrest in estrogen receptor deficient human MDA-MB-231 cells assessed as accumulation at sub-G1 phase at 10 uM after 72 hrs using propidium iodide staining by flow cytometry relative to control; outline: as §1
# MDA-MB-231 [5] = test: Cell cycle arrest in estrogen receptor deficient human MDA-MB-231 cells assessed as accumulation at G1 phase at 10 uM after 72 hrs using propidium iodide staining by flow cytometry relative to control; outline: as §1
# MDA-MB-231 [6] = test: Cell cycle arrest in estrogen receptor deficient human MDA-MB-231 cells assessed as accumulation at S phase at 10 uM after 48 hrs using propidium iodide staining by flow cytometry relative to control; outline: as §1
# MDA-MB-231 [7] = test: Cell cycle arrest in estrogen receptor deficient human MDA-MB-231 cells assessed as accumulation at sub-G1 phase at 1 uM after 72 hrs using propidium iodide staining by flow cytometry relative to control; outline: as §1
# MDA-MB-231 [8] = test: Cell cycle arrest in estrogen receptor deficient human MDA-MB-231 cells assessed as accumulation at G2/M phase at 100 nM after 72 hrs using propidium iodide staining by flow cytometry relative to control; outline: as §1
# MDA-MB-231 [9] = test: Cell cycle arrest in estrogen receptor deficient human MDA-MB-231 cells assessed as appearance of polyploidy at 10 nM after 24 hrs using propidium iodide staining by flow cytometry relative to control; outline: as §1
# MDA-MB-231 [10] = test: Cell cycle arrest in estrogen receptor deficient human MDA-MB-231 cells assessed as accumulation at sub-G1 phase at 1 uM after 24 hrs using propidium iodide staining by flow cytometry relative to control; outline: as §1
# MDA-MB-231 [11] = test: Cell cycle arrest in estrogen receptor deficient human MDA-MB-231 cells assessed as accumulation at S phase at 100 nM after 72 hrs using propidium iodide staining by flow cytometry relative to control; outline: as §1
# MDA-MB-231 [12] = test: Cell cycle arrest in estrogen receptor deficient human MDA-MB-231 cells assessed as accumulation at G1 phase at 1 uM after 72 hrs using propidium iodide staining by flow cytometry relative to control; outline: as §1
# MDA-MB-231 [13] = test: Cell cycle arrest in estrogen receptor deficient human MDA-MB-231 cells assessed as accumulation at sub-G1 phase at 10 uM after 48 hrs using propidium iodide staining by flow cytometry relative to control; outline: as §1
# MDA-MB-231 [14] = test: Cell cycle arrest in estrogen receptor deficient human MDA-MB-231 cells assessed as accumulation at S phase at 10 uM after 72 hrs using propidium iodide staining by flow cytometry relative to control; outline: as §1
# MDA-MB-231 [15] = test: Cell cycle arrest in estrogen receptor deficient human MDA-MB-231 cells assessed as accumulation at sub-G1 phase at 100 nM after 24 hrs using propidium iodide staining by flow cytometry relative to control; outline: as §1
# MDA-MB-231 [16] = test: Cell cycle arrest in estrogen receptor deficient human MDA-MB-231 cells assessed as accumulation at G2/M phase at 10 nM after 24 hrs using propidium iodide staining by flow cytometry relative to control; outline: as §1
# MDA-MB-231 [17] = test: Cell cycle arrest in estrogen receptor deficient human MDA-MB-231 cells assessed as accumulation at S phase at 1 uM after 24 hrs using propidium iodide staining by flow cytometry relative to control; outline: as §1
# MDA-MB-231 [18] = test: Cell cycle arrest in estrogen receptor deficient human MDA-MB-231 cells assessed as accumulation at sub-G1 phase at 100 nM after 72 hrs using propidium iodide staining by flow cytometry relative to control; outline: as §1
# MDA-MB-231 [19] = test: Cell cycle arrest in estrogen receptor deficient human MDA-MB-231 cells assessed as accumulation at G1 phase at 10 nM after 72 hrs using propidium iodide staining by flow cytometry relative to control; outline: as §1
# MDA-MB-231 [20] = test: Cell cycle arrest in estrogen receptor deficient human MDA-MB-231 cells assessed as accumulation at sub-G1 phase at 10 nM after 24 hrs using propidium iodide staining by flow cytometry relative to control; outline: as §1
# MDA-MB-231 [21] = test: Cytotoxicity against estrogen receptor deficient human MDA-MB-231 cells assessed as LDH release at 10 uM
# Outline: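 After compound treatment, LDH was measured with a commercial LDH kit. Result is % cell lysis at 10 μM compound.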
# MDA-MB-231 [22] = test: Cell cycle arrest in estrogen receptor deficient human MDA-MB-231 cells assessed as appearance of polyploidy at 100 nM after 72 hrs using propidium iodide staining by flow cytometry relative to control; outline: as §2
# MDA-MB-231 [23] = test: Cell cycle arrest in estrogen receptor deficient human MDA-MB-231 cells assessed as appearance of polyploidy at 10 uM after 48 hrs using propidium iodide staining by flow cytometry relative to control; outline: as §2
# MDA-MB-231 [24] = test: Cell cycle arrest in estrogen receptor deficient human MDA-MB-231 cells assessed as accumulation at G2/M phase at 10 nM after 72 hrs using propidium iodide staining by flow cytometry relative to control; outline: as §1
# MDA-MB-231 [25] = test: Cell cycle arrest in estrogen receptor deficient human MDA-MB-231 cells assessed as appearance of polyploidy at 10 uM after 24 hrs using propidium iodide staining by flow cytometry relative to control; outline: as §1
# MDA-MB-231 [26] = test: Cell cycle arrest in estrogen receptor deficient human MDA-MB-231 cells assessed as appearance of polyploidy at 10 nM after 72 hrs using propidium iodide staining by flow cytometry relative to control; outline: as §1
# MDA-MB-231 [27] = test: Cell cycle arrest in estrogen receptor deficient human MDA-MB-231 cells assessed as accumulation at G1 phase at 100 nM after 72 hrs using propidium iodide staining by flow cytometry relative to control; outline: as §1
# MDA-MB-231 [28] = test: Cell cycle arrest in estrogen receptor deficient human MDA-MB-231 cells assessed as accumulation at S phase at 10 nM after 72 hrs using propidium iodide staining by flow cytometry relative to control; outline: as §1
# MDA-MB-231 [29] = test: Cell cycle arrest in estrogen receptor deficient human MDA-MB-231 cells assessed as accumulation at G2/M phase at 1 uM after 72 hrs using propidium iodide staining by flow cytometry relative to control; outline: as §1
# MDA-MB-231 [30] = test: Cell cycle arrest in estrogen receptor deficient human MDA-MB-231 cells assessed as appearance of polyploidy at 100 nM after 48 hrs using propidium iodide staining by flow cytometry relative to control; outline: as §2
smiles,measurement,setting,value
COc1ccc(C2CC(=O)N2c2cc(OC)c(OC)c(OC)c2)cc1O (stereo not given),Activity,MDA-MB-231 [1],4.31%
same,Activity,MDA-MB-231 [2],5.97%
same,Activity,MDA-MB-231 [3],4.87%
same,Activity,MDA-MB-231 [4],46.49%
same,Activity,MDA-MB-231 [5],17.14%
same,Activity,MDA-MB-231 [6],4.47%
same,Activity,MDA-MB-231 [7],50.53%
same,Activity,MDA-MB-231 [8],12.62%
same,Activity,MDA-MB-231 [9],2.84%
same,Activity,MDA-MB-231 [10],7.08%
same,Activity,MDA-MB-231 [11],5.34%
same,Activity,MDA-MB-231 [12],14.29%
same,Activity,MDA-MB-231 [13],51.27%
same,Activity,MDA-MB-231 [14],9.66%
same,Activity,MDA-MB-231 [15],4.88%
same,Activity,MDA-MB-231 [16],25.61%
same,Activity,MDA-MB-231 [17],6.01%
same,Activity,MDA-MB-231 [18],63.1%
same,Activity,MDA-MB-231 [19],48.24%
same,Activity,MDA-MB-231 [20],3.72%
same,Activity,MDA-MB-231 [21],16%
same,Activity,MDA-MB-231 [22],2.99%
same,Activity,MDA-MB-231 [23],2.28%
same,Activity,MDA-MB-231 [24],17.68%
same,Activity,MDA-MB-231 [25],3.85%
same,Activity,MDA-MB-231 [26],3.55%
same,Activity,MDA-MB-231 [27],13.9%
same,Activity,MDA-MB-231 [28],9.08%
same,Activity,MDA-MB-231 [29],21.24%
same,Activity,MDA-MB-231 [30],4.61%
